From PubChem
MT1-MMP act inh – MT1-MMP (human) activation inhibition; 0.061% of 360,000 active; GFP/RFP ratio change, % at 20 µM; HT1080 RFP-PRO-GFP cells, GFP/RFP ratio fluorescence, overnight; percent of plate control window, DMSO zero;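 active means GFP/RFP ratio change of at least 30% with cell ATP level not reduced by more than half and red fluorescence within 50% of control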
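Assay system: HT1080 cells carrying an RFP-PRO-GFP reporter | Dosing: Single dose of 20 µM compound, 1% DMSO final | Incubation: Cells overnight before dosing, compound overnight, 37 °C, 5% CO2 | Evaluation: GFP/RFP fluorescence ratio | Control set: DMSO and RFP-L50D-GFP cell wells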
FAS-TE inh – blocks the thioesterase domain of human fatty acid synthase | P49327 | recombinant FAS-TE, OMFH fluorogenic substrate, fluorescence endpoint | inhibition, % at 15 µM | 0.67% of 360,000 active | AID 602261;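 active means compounds whose normalised, plate-corrected inhibition of enzyme fluorescence in the single-dose primary screen is 50% or more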;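 further: 0% = DMSO with enzyme and 100% = substrate without enzyme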
Target sequence (P49327 whole entry, looked up, the tested form may be a part): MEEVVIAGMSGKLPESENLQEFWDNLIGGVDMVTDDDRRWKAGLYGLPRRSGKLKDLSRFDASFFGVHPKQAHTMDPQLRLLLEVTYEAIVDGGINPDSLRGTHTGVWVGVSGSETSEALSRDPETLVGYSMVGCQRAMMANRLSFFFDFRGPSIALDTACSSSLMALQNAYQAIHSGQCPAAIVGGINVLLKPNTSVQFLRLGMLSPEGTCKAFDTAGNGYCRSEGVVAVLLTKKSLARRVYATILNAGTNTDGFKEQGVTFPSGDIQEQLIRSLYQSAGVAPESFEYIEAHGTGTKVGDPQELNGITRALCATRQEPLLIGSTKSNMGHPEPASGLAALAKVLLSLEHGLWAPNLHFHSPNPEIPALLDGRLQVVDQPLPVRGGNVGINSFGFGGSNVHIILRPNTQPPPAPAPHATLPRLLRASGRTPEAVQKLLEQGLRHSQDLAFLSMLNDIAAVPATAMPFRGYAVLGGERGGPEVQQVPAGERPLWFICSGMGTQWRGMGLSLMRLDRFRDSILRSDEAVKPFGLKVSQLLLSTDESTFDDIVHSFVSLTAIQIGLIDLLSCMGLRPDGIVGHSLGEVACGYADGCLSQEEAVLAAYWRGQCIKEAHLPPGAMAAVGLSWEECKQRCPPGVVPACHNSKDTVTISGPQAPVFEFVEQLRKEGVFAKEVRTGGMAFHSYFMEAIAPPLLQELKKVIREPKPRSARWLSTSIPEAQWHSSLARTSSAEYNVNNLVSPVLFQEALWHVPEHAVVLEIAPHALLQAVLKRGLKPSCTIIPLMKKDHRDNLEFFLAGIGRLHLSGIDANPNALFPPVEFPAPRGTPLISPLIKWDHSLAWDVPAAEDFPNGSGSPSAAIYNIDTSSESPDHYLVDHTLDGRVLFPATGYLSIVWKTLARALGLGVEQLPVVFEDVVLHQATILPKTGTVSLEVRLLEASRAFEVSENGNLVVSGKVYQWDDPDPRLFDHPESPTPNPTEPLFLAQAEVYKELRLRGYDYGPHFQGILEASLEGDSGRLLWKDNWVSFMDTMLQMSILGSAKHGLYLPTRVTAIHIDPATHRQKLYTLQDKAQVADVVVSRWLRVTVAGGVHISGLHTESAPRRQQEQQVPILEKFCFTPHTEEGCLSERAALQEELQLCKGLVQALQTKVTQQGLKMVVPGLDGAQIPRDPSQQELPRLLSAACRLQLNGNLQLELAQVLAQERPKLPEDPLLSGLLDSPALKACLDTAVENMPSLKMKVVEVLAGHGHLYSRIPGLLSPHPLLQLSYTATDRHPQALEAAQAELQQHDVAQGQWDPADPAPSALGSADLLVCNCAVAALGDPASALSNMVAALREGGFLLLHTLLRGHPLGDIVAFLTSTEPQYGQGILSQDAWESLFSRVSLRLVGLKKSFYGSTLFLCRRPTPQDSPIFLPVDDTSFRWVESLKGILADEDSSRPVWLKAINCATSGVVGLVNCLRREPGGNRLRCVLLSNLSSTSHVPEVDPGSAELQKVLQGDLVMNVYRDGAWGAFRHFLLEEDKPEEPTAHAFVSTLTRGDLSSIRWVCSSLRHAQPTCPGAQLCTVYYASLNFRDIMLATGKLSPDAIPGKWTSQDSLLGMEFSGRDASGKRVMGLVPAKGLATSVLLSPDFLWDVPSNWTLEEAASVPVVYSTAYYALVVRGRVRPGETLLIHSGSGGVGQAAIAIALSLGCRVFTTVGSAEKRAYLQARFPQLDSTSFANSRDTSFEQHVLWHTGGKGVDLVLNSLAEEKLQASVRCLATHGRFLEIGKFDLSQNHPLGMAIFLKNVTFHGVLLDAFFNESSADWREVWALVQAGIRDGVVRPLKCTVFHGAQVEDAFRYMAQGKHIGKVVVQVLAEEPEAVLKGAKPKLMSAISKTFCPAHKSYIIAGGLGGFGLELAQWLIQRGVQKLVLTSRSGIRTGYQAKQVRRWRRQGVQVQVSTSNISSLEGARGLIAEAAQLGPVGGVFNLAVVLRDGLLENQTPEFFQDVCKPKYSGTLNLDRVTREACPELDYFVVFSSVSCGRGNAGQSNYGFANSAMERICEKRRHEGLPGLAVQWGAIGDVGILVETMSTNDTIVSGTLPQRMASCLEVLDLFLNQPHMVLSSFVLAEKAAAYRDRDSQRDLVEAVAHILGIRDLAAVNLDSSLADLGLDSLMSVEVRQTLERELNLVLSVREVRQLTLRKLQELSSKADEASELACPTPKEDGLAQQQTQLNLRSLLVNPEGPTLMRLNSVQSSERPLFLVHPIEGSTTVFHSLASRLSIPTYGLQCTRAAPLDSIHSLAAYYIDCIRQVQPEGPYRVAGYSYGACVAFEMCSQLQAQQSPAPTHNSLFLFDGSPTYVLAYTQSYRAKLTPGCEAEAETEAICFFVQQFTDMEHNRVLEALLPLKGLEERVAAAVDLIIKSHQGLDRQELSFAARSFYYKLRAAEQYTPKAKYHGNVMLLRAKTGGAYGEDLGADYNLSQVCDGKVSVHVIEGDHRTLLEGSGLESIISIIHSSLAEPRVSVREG
iPSC survival up – increases survival of single human iPS cells | hiPSC single-cell survival, ATPlite luminescence; 100% = ROCK inhibitor wells, 0% = DMSO | survival enhancement, % at 20 µM | 0.044% of 360,000 active | AID 602274; in the data active means survival enhancement above about 18%;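 further: cells exposed to compounds for 16 hours before the ATP read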
SKN-1 block – C. elegans SKN-1 inhibition; AID 624304; 0.49% of 360,000 active; inhibition, % at 21.8 µM; C. elegans VP596 Pgst-4::GFP/RFP ratio, acrylamide-induced, 24 h;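 active means interference check ratio from 0.5 to 1.5 plus GFP to RFP signal ratio inhibition reaching or exceeding a fixed threshold, cut at about 30% in these data, passing the limit was not always enough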
DAGLB inhibitor – blocks human DAGLB lipase activity | Q8NCG7 | HEK293T DAGLB membrane lysate, EnzChek fluorogenic substrate | inhibition, % at 5.17 µM | 0.059% of 340,000 active | AID 504411; in the data active means inhibition above about 34%;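 further: 0% = enzyme with vehicle and 100% = wells lacking enzyme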
FAS-TE inh conf – FAS thioesterase (human) inhibition, confirmation | 45% of 2,300 active | recombinant FAS-TE, OMFH fluorogenic substrate, fluorescence | AID 624325 | inhibition, % at 15 µM | shares compounds with FAS-TE inh;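 active means compounds inhibiting the enzyme by at least 50% at 15 µM in any one of the replicates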;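 further: 0% = enzyme with DMSO only and 100% = wells lacking enzyme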
Active calls of the source: *; · = no result given. Sampled rows, rich in hits. Any-hit rate of the full collection: about 1.3%.

SMILES	MT1-MMP act inh	FAS-TE inh	iPSC survival up	SKN-1 block	DAGLB inhibitor	FAS-TE inh conf
Cn1c(/C(C#N)=C(\O)c2ccc(Cl)s2)nc2ccccc21	1	0	0	6	2	·
O=C(O)c1cccc(NC(=O)c2ccc(COc3ccc(Cl)cc3)cc2)c1	1	2	-1	-4	2	·
Cc1ccccc1N(CC(=O)NCc1ccc2c(c1)OCO2)C(=O)C1CSC(=O)C1 (centres undefined)	2	69*	0	11	1	67*
O=C1C(F)=CC(COC(c2ccccc2)(c2ccccc2)c2ccccc2)OC1n1cc(F)c(=O)[nH]c1=O (centres undefined)	-11	70*	-3	-2	10	52*
N#C/C(=C\c1ccc(OCc2ccc(Cl)cc2)cc1)C(=O)Nc1cccc(C(=O)O)c1	-1	53*	0	15	0	4
CCN(CC)S(=O)(=O)c1ccc(C2=NOC3(C2)N(C)c2ccccc2C3(C)C)cc1 (centres undefined)	5	50	1	11	-3	·
Cc1cc(C(=O)OCC(=O)Nc2cccc([N+](=O)[O-])c2)c(C)o1	3	66*	0	-14	-2	62*
CSc1ccc(CN2CCC2(C)C(=O)NCc2ccc3c(c2)OCO3)cc1 (centres undefined)	1	10	5	-5	·	·
Cc1cc(/C=C(\C#N)C(=O)Nc2ccc(Cl)cc2)c(C)n1-c1ccc(N2CCOCC2)c([N+](=O)[O-])c1	-6	79*	0	9	-2	9
C[C@]12C(=O)N(c3cccc(F)c3)C(=O)N1[C@@H]1c3ccccc3OC[C@@H]1[C@H]2c1ccccc1	-1	29	3	15	-10	·
COc1ccc(C2Nc3ccccc3C(=O)N2Cc2ccco2)cc1CN1C(=O)c2ccccc2C1=O (centres undefined)	0	12	0	4	-3	·
COc1ccc(-c2cc3nc4c(c(N5CCC6(CC5)OCCO6)n3n2)CCC4)cc1	-1	51*	1	17	-4	43
CCN1C(=O)[C@H]2[C@@H](c3ccc(OC)cc3)N[C@]3(CCCN(Cc4ccc(OC)cc4)C3=O)[C@H]2C1=O	0	-8	6	12	2	·
COc1ccc(C(O)c2ncc(-c3ccccc3C)[nH]2)cc1 (centres undefined)	2	-2	-2	6	·	·
Cc1ccc(/C=N/NC(=O)CSc2nc3ccccc3c(=O)n2-c2ccccc2C)s1	-1	51*	1	3	3	21
O=C(CN1C(=O)NC2(CCCC2)C1=O)OCc1ccc(F)cc1	1	-6	1	16	-1	·
NC(=O)[C@H]1CC2(CC(c3cccc(NC(=O)COc4ccc(Cl)cc4)c3)=NO2)CN1C(=O)CC(c1ccccc1)c1ccccc1 (some centres undefined)	5	64*	0	-3	-2	29
O=C(NCCN1C(=O)S/C(=C\c2cccnc2)C1=O)c1cc(S(=O)(=O)N2CCOCC2)ccc1F	-6	-4	-1	-3	-2	·
COC(=O)c1c(NC(=O)COC(=O)c2ccc(O)cc2)sc2c1CCCCC2	-6	25	0	3	-3	·
Cc1ccc(S(=O)(=O)/C(C#N)=C/c2c(N3CCCCC3)nc3ccccn3c2=O)cc1	3	62*	-1	9	·	36
C=CCn1c(SCc2ccc(Br)cc2F)nc2cc(C(=O)O)ccc2c1=O	6	62*	0	-4	8	65*
COc1ccc(S(=O)(=O)N2CCCCC2)cc1NC(=O)c1ccc2ccccc2n1	-14	53*	2	18	-4	7
CCCCC(CC)C(=O)Nc1cc([N+](=O)[O-])ccc1F (centres undefined)	2	79*	-1	1	-5	71*
C[C@H]1CN([C@@H](C)CO)C(=O)c2cc(C#CCC3CCCC3)cnc2O[C@@H]1CN(C)C(=O)CC1CC1	0	-6	-2	18	-3	·
COc1ccc(OCc2nnc(SCC(=O)NC3CC4CCC3C4)o2)cc1 (centres undefined)	0	-4	0	5	-1	·
SMILES	MT1-MMP act inh	FAS-TE inh	iPSC survival up	SKN-1 block	DAGLB inhibitor	FAS-TE inh conf
c1ccc(C[n+]2csc3ccccc32)cc1	2	-9	-4	1	-2	·
C(=N\n1cnnc1)/c1cccs1	-2	-8	1	-5	-1	·
N#C/C(=C\c1c(N2CCN(Cc3ccccc3)CC2)nc2ccccn2c1=O)S(=O)(=O)c1ccccc1	0	56*	0	20	-3	13
C[C@H]1CN([C@@H](C)CO)C(=O)CCCn2nncc2CO[C@H]1CN(C)S(=O)(=O)c1ccc(Oc2ccccc2)nc1	1	-8	1	6	1	·
COc1cc(-c2cc(C(=O)Nc3c(Cl)cc(Cl)cc3Cl)c3ccccc3n2)cc(OC)c1OC	2	56*	2	6	-2	19
NS(=O)(=O)c1ccc(CCNc2ccn3nc(-c4ccc(OCCN5CCOCC5)cc4)cc3n2)cc1	3	-5	1	-12	·	·
CC(=O)Nc1cccc2c1Cc1ccccc1-2	2	0	0	-5	-1	·
C/C(=N\Nc1cc(N2CCOCC2)nc(C)n1)c1cccc([N+](=O)[O-])c1	-2	18	0	-10	2	·
Cc1cc2cc(CNC(=O)COc3ccccc3)ccc2n1C	35	-4	1	65	8	·
CCn1c(SCC(=O)Nc2ncc(C(F)(F)F)cc2Cl)nnc1-c1ccccc1	-3	70*	-3	-1	2	73*
O=[N+]([O-])c1cc(S(=O)(=O)Nc2cccc(C(F)(F)F)c2)ccc1-n1nnc2ccccc21	6	66*	10	5	17	80*
COc1ccc(CNC(=O)COC(=O)c2cc(C)oc2C)cc1	-6	1	-1	-3	-1	·
COC(=O)[C@H]1[C@H]2C[C@@H]3c4[nH]c5cc(OC)ccc5c4CCN3C[C@H]2C[C@@H](OC(=O)/C=C/c2cc(OC)c(OC)c(OC)c2)[C@@H]1OC	-11	54*	-1	13	-1	23
Cc1ccccc1CS(=O)(=O)c1ncc(Cl)c(C(=O)Nc2ccc(F)cc2)n1	-5	50*	3	-5	2	29
Cc1ccc(S(=O)(=O)Nc2ccc3c(c2)CC(=O)N([C@H](C)CO)C[C@@H](C)[C@H](CN(C)Cc2ccc(-c4ccccc4)cc2)O3)cc1	0	73*	-4	-10	-3	23
